# Screening data as filed in PubChem BioAssay.
# ERa coact pot = enhancers of ERα–SRC-1 coactivator binding, primary screen, biochemical, TR-FRET, ERα LBD, low estradiol | Estrogen receptor (Homo sapiens), P03372 | TR-FRET ERalpha-LBD/SRC-Cy5 coactivator binding, 2 h; 100 = basal binding, no effect | coactivator binding (% of control), % at 25.6 µM | 86,000 compounds, 1.3% hits; in the data active = activity above about 200%;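 note: binding measured in presence of low estradiol as agonist stimulus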
# HUVEC prolif 384 = inhibitors of HUVEC proliferation, primary screen, cell-based, 384-well; viability, % at 10 µM (by protocol); CellTiter-Glo luminescence, 72 h; hits give low values; 86,000 compounds, 1.1% hits; AID 648, 2007;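 active = viability at or below 30%; inactive = viability above 30%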
# Lung fibro prol = antiproliferative effect on LL 47 fibroblasts – human, LL 47 cells, CellTiter-Glo luminescence, primary screen; LL 47 human lung fibroblast viability, ATP luminescence; hits give low values; viability, % at 10 µM; 85,000 compounds, 1.1% hits; AID 719, 2007;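 active = viability at or below 50% in the single dose screen; inactive = viability above 50%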;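 note: compound exposure lasted 72 h before the ATP readout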
#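 Times – overnight cell rest, 72 h compound treatment at 37 °C · Test system – human lung fibroblast line LL 47, low passage · Amount – 1,150 cells in each well · Controls – cell-only wells, no compound · Doses – 0.1% DMSO in all compound wells · Measured by – CellTiter-Glo luminescence · Buffer or medium – IMEM plus 15% FBS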
# ERb coact inh = inhibitors of ERβ-SRC1 coactivator interaction, primary screen, biochemical, TR-FRET, ERβ LBD, SRC-1 peptide; Estrogen receptor beta (Homo sapiens), Q92731; TR-FRET ER-beta LBD / SRC1-Cy5 peptide binding; receptor agonist-loaded with 1 µM estradiol; inhibition, % at 25.6 µM; 86,000 compounds, 1.3% hits; AID 633, 2007;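 active = compounds whose percent inhibition of the receptor-coactivator binding signal exceeds about 50% in the single-dose screen, limit read from the data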
# Target sequence (Q92731 whole entry, looked up, the tested form may be a part): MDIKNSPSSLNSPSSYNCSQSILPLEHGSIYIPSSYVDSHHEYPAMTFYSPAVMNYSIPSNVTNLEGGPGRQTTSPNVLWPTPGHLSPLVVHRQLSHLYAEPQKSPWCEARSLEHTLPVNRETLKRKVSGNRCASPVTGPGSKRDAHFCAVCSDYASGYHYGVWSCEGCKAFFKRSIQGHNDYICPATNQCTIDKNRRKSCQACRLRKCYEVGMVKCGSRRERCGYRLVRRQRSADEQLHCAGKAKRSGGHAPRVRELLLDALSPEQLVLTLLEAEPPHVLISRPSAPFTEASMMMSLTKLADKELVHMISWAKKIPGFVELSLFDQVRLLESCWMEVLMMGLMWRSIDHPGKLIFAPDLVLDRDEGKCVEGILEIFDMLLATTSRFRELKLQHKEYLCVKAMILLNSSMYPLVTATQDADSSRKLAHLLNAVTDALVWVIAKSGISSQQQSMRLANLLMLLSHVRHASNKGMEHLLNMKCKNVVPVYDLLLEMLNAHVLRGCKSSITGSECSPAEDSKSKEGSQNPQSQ
# H69AR inhibit = proliferation blockers of H69AR lung cancer cells, primary screen, cell-based, human, 86K library | viability, % at 10 µM | AID 598, 2007 | 85,000 compounds, 6% hits | H69AR lung tumor viability, ATP luminescence, 72 h; hits give low values;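 active = viability at or below 40%; inactive = viability above 40%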;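 note: multidrug resistant small cell line overexpressing MRP-1 efflux transporter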
# ERa coact inh = ERα–SRC-1 coactivator interaction inhibitors, primary screen, biochemical, TR-FRET, ERα LBD, estradiol-bound; Estrogen receptor (Homo sapiens), P03372; AID 629, 2007; 86,000 compounds, 1.7% hits; inhibition, % at 25.6 µM; TR-FRET ER-alpha LBD / SRC-1 peptide; in the data active = inhibition above about 50%
# A number is an active result; - = inactive; . = no result given; [ ] = remark or other dose. This is a sample that favours compounds with a hit; in the whole collection about 9.2% have one here.
SMILES,ERa coact pot,HUVEC prolif 384,Lung fibro prol,ERb coact inh,H69AR inhibit,ERa coact inh
COc1ccccc1N1CCN(C(=O)c2c(-c3ccccc3Cl)noc2C)CC1,-,-,-,-,19,-
COc1ccc2cc(CN(CC3CCCO3)S(=O)(=O)c3ccccc3Cl)c(=O)[nH]c2c1 (configuration not stated),-,-,-,-,-,-
Cn1c(CSc2nc3ccccc3s2)n[nH]c1=S,-,-,-,-,-,-
COC(=O)c1c(NC(=O)Cc2cccs2)sc2c1CCCC2,-,-,-,74,-,90[fluorescence artefact?]
CN1C(=O)C2(N=c3ccccc3=N2)c2ccccc21,-,-,-,91[fluorescence artefact?],-,-
COc1ccc(NC(=O)c2ccc3c(=O)n(Cc4ccco4)c(=S)[nH]c3c2)c(OC)c1,-,-,-,-,-,73[fluorescence artefact?]
Cc1ccc2[nH]c3c(c2c1)CN(C(=O)CN1CCCc2ccccc21)CC3,-,-,-,-,-,-
COc1ccccc1OCc1nnc(SCCN2CCOCC2)o1,-,-,-,-,-,-
CC1CCN(C(=O)C2(NC(=O)Nc3cccc(F)c3)CCCCC2)CC1,-,-,-,-,-,-
Cc1ccc(C(=O)C2CCN(CC(=O)NC3CCCCC3)CC2)cc1,-,-,-,-,-,-
CCOC(=O)N1CCC(NC(=O)c2cccc3c2C(=O)N(c2ccc(OC)cc2)C3)CC1,-,-,-,52,-,72[fluorescence artefact?]
O=C(COC(=O)c1ccc2c(c1)OCO2)NCc1ccc(Cl)cc1,-,-,.,-,-,-
COc1cnn(-c2ccccc2)c(=O)c1N(C)C,-,-,-,-,-,-
CCn1nc(C)c(NC(=O)CCCSc2nc(-c3ccco3)cc(C(F)(F)F)n2)c1C,-,-,-,-,.,-
CCN(CC)CCN1C(=O)c2oc3ccccc3c(=O)c2C1c1cccc(Br)c1 (configuration not stated),-,-,-,-,37,-
CCOC(=O)CNC(=O)C(CC(C)C)NC(=O)C1CCCCC1 (configuration not stated),-,-,-,-,-,-
COC(=O)CSc1nnc(CNC(=O)Cc2ccccc2)n1C,-,-,-,-,-,-
C/C=C(/C(=C/C)c1ccc(O)cc1)c1ccc(O)cc1,740.6,-,-,-,20.6,-
Cc1nnc(SCC(=O)NC(=O)NCc2ccco2)n1Cc1ccccc1,-,-,-,-,-,52
CCOC(=O)c1[nH]c2ccc(OC)cc2c1NC(=O)OC,-,-,-,-,-,-
Clc1ccc(CCNc2nc3ccccc3s2)cc1,-,-,-,-,-,-
CCOC(=O)c1ccc(N=c2sc(C(=O)OC)cc(=O)n2Cc2ccco2)cc1,-,28.5,-,-,1.3,-
COC(=O)c1cc(Br)c(=O)n(CCc2ccccc2)c1,-,-,-,-,-,-
CSc1cc(-c2ccccc2)n(Cc2ccccc2Cl)c(=O)c1C#N,-,-,-,-,4.8,-
CCOc1cccc(NC(=O)C2CC(=O)N(C)C(=Nc3ccccc3)S2)c1 (configuration not stated),-,-,-,-,21,-
SMILES,ERa coact pot,HUVEC prolif 384,Lung fibro prol,ERb coact inh,H69AR inhibit,ERa coact inh
COc1ccc(C)cc1NC(=O)CSc1nnc(CC(=O)Nc2ccccc2C)n1C,-,-,-,-,-,-
O=C1Nc2ccc(S(=O)(=O)NCc3ccco3)c3cccc1c23,-,-,-,58.1[fluorescence artefact?],-,-
O=C(O)c1ccc(CN2C(=O)c3ccccc3S2(=O)=O)cc1,-,-,-,-,-,-
COc1ccc(/C=C/C(=O)NCC(=O)N/N=C/c2cc(Br)ccc2OCc2ccccc2)cc1,-,-,-,-,7.4,-
COc1ccc(CCNC(=O)CSc2nc(N)c(C#N)c(-c3cccs3)c2C#N)cc1OC,-,-,-,-,-,-
N#CC1=C(N)C(C#N)(C#N)C(c2cccnc2)C2CC(c3ccccc3)CC=C12 (configuration not stated),-,5.9,44,-,1.6,-
CCOC(=O)C(C(=O)Nc1ccccc1C)C1CCCCC1 (configuration not stated),-,-,-,-,-,-
CCCn1c(=O)n(C)c(=O)c2c3oc(=O)c(NC(=O)c4ccc(F)cc4)cc3[nH]c21,-,-,-,-,-,-
Cc1ccccc1/C=c1\s/c(=C\C(=O)C(C)(C)C)[nH]c1=O,-,-,-,-,19,-
Cc1ccc(Cn2ccc(NC(=O)CCSc3nc(-c4ccco4)cc(C(F)(F)F)n3)n2)cc1,-,-,-,-,14,-
COc1ccc(-c2cc(C(F)(F)F)n3nc(C(=O)NCc4ccco4)c(Cl)c3n2)cc1,-,-,-,-,36.8,-
CCc1[nH]nc2c1C(c1ccsc1)C(C#N)=C(N)O2 (configuration not stated),-,-,-,-,-,-
CC(C)(C)C(=O)Nc1ccccc1N1CCN(C(=O)c2ccc(Cl)cc2)CC1,-,-,.,-,-,-
Oc1ccc2ccccc2c1/C=N/n1cnnc1,-,-,-,-,-,-
CCOC(=O)C1=C(O)/C(=C/c2cn(CC(=O)N3CCCC3)c3ccccc23)SC1=Nc1ccccc1,-,-,-,-,11,-
COC(=O)c1ccc(C)c(NS(=O)(=O)c2ccc3c(c2)OCCO3)c1,-,-,-,-,30,-
CSc1ccc(-c2nnn(CC(=O)NCc3ccccc3)n2)cc1,-,-,-,-,25,-
O=c1[nH]c2cc3c(cc2cc1CN(Cc1ccccc1)Cc1nnnn1Cc1ccco1)OCCO3,216,-,-,-,-,-
CCOC(=O)c1ccc(N=c2sc(C(=O)OC)cc(=O)n2CCCN2CCOCC2)cc1,-,-,-,-,20.5,-
O=C(c1ccc(Cl)c(S(=O)(=O)NCc2ccco2)c1)N1CCN(c2ccccc2F)CC1,-,-,-,-,21,-
CCN(CC)S(=O)(=O)c1ccc2[nH]cc(C(=O)NCCN3CCCCCC3)c(=O)c2c1,-,-,-,-,-,-
CCc1nc2sc3c(c2c(=O)n1NC(=O)CCl)CCCC3,-,-,-,-,12,-
COc1cccc(OC)c1C(=O)N1CCN(Cc2ccccc2C)CC1,-,-,-,-,-,-
CCOC(=O)c1[nH]c(C)c(C(=O)Nc2ccc(C)c(Cl)c2)c1C,-,-,-,-,32,-
O=C(CSc1nnc(-c2cccs2)o1)N1CCCCC1,-,-,-,-,-,-
CC1(C)C=C(c2ccc(O)cc2)CC(C)(C)N1,-,-,.,-,-,-
COc1ccc(-c2nnc(NC(=O)c3ccc(S(=O)(=O)N4CCCc5ccccc54)cc3)o2)cc1,-,3.0,-,-,17.4,-
CCOC(=O)C(NCc1ccc2c(c1)OCO2)(NC(=O)c1ccccc1)C(F)(F)F (configuration not stated),-,-,-,-,-,-
Cc1ccc(/C=C/C2=Cc3c(sc(NC(=O)CSc4n[nH]c(N)n4)c3C#N)C(C)(C)C2)o1,-,-,-,-,28.5,-
